What was measured:
SGC7901/DDP [1] = test: CCK-8 cell growth and sensitisation to DDP; assay type: cell-based, human
In short: (§1)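 Exponential-phase cells were trypsinised, diluted to 5 × 10^7/l and plated, then cultured 24 h at 37 °C. Test compound was added where indicated (DMF <0.2%), and DDP (saline stock 5.0 mM) was added 1 h later. After 72 h at 37 °C, CCK-8 was applied for 2 h and A450 was read. Live cells were calculated as % of the no-DDP, no-inhibitor control. Done in triplicate.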

COC1/DDP = test: CCK-8 cell growth and sensitisation to DDP; assay type: cell-based, human
In short: as §1

SGC7901/DDP [2] = test: Apoptosis percentages; assay type: cell-based, human; details: DDP alone 2.0 μM, EDEA alone 1.0 and 2.0 μM
A549/DDP [3] = test: CCK-8 cell growth and sensitisation to DDP; assay type: cell-based, human
In short: as §1

SK-OV-3/DDP = test: CCK-8 cell growth and sensitisation to DDP; assay type: cell-based, human; details: SK-OV-3/DDP cells versus SK-OV-3 cells
In short: as §1

A549/DDP [4] = test: Apoptosis percentages; assay type: cell-based, human; details: DDP alone 2.0 μM, EDEA alone 1.0 and 2.0 μM
drug-resistant cancers = details: cited from earlier work

Structure (SMILES)	IC50 value of DDP in resistant versus parental cells (SGC7901/DDP [1])	IC50 value of DDP in resistant versus parental cells (COC1/DDP)	effect of single agent on apoptosis percentages (SGC7901/DDP [2])	IC50 value of DDP in resistant versus parental cells (A549/DDP [3])	IC50 value of DDP in resistant versus parental cells (SK-OV-3/DDP)	effect of single agent on apoptosis percentages (A549/DDP [4])	level that sensitised drug-resistant cancers to DDP in vitro (drug-resistant cancers)
N.N.[Cl][Pt][Cl] [DDP, cisplatin]	~3 fold	~4 fold	did not greatly alter	~7 fold	~4 fold	did not greatly alter	–
C=C(CC)C(=O)c1ccc(OCC(=O)O)c(Cl)c1Cl [EAA, ethacrynic acid]	–	–	–	–	–	–	~20 µM

Source: PMC8865112 (Journal of Enzyme Inhibition and Medicinal Chemistry, 2022)
